Calls of active or inactive are those of the source. The calls are words filed in the database; no cut-off is given here.
Key:
PBS RNA [1] = test: Binding affinity to HIV1 (+)PBS/(-)PBS RNA sequence assessed as inhibition of recombinant full-length HIV-1 nucleocapsid protein-mediated (+)/(-)PBS RNA annealing preincubated with (+)/(-)PBS RNA for 15 mins followed by NC addition and measured after 10 mins by RAMPA assay; type: nucleic-acid assay, Human immunodeficiency virus 1
Outline: (§1)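 Each folded PBS RNA strand (1 μM) was preincubated with compound for 15 min at room temperature. The two strands were then mixed with annealer: NC at 3 μM for line 4, Tat(48–57) […]. Annealing ran 10 min at room temperature and products were resolved by gel. The annealer-induced duplex band was quantified to derive IC50, reported as mean ± SEM of triplicate experiments.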

PBS RNA [2] = test: Binding affinity to HIV1 (+)/(-) PBS RNA sequence assessed as inhibition of HIV-1 Tat (48 to 57 residues) mediated (+)/(-)PBS RNA annealing preincubated with (+)/(-)PBS RNA for 15 mins followed by peptide addition and measured after 10 mins by RAMPA assay; type: nucleic-acid assay, Human immunodeficiency virus 1; outline: as §1
PBS RNA [3] = test: Binding affinity to HIV1 (+)PBS RNA assessed as compound-RNA complex formation at stoichiometry ratio of 1:1 incubated for 30 mins measured under non-denaturing conditions by ESI-MS analysis; type: nucleic-acid assay; details: Human immunodeficiency virus 1
Outline: (§2)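 In ESI-MS spectra of compound–RNA mixtures, peaks for free RNA and complexed species were quantified. The percentage of bound substrate in each spectrum gave the relative binding affinity for each RNA construct.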

PBS RNA [4] = test: Binding affinity to HIV1 (-)PBS RNA assessed as compound-RNA complex formation at stoichiometry ratio of 1:1 incubated for 30 mins measured under non-denaturing conditions by ESI-MS analysis; type: nucleic-acid assay; details: Human immunodeficiency virus 1; outline: as §2
PBS RNA [5] = test: Binding affinity to HIV1 (+)PBS RNA assessed as compound-RNA complex formation at stoichiometry ratio of 2:1 incubated for 30 mins measured under non-denaturing conditions by ESI-MS analysis; type: nucleic-acid assay; details: Human immunodeficiency virus 1
Outline: (§3)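 ESI-MS binding: compound–RNA mixtures analysed for free and compound-bound RNA species, including 2:1 complexes. Species peak intensities were quantified to give the free versus bound partitioning, and the percentage of bound substrate in each spectrum was used to derive relative binding affinity for each RNA construct.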

PBS RNA [6] = test: Binding affinity to HIV1 (-)PBS RNA assessed as compound-RNA complex formation at stoichiometry ratio of 2:1 incubated for 30 mins measured under non-denaturing conditions by ESI-MS analysis; type: nucleic-acid assay; details: Human immunodeficiency virus 1; outline: as §3
PBS RNA [7] = test: Binding affinity to HIV1 (+)PBS RNA at apical loop assessed as compound-RNA complex formation at stoichiometry ratio of 1:1 by MS/MS spectrum analysis; type: nucleic-acid assay; details: Human immunodeficiency virus 1

Compound	IC50 (PBS RNA [1]) [µM]	IC50 (PBS RNA [2]) [µM]	Activity (PBS RNA [3])	Activity (PBS RNA [4])	Activity (PBS RNA [5])	Activity (PBS RNA [6])	Activity (PBS RNA [7])
NCCC(N)C(=O)NCCC(=O)Nc1ccc2c(c1)C(=O)c1ccc(NC(=O)CCNC(=O)C(N)CCN)cc1C2=O (stereo unspecified)	30	24	Active	Active	–	–	–
C[C@H](NC(=O)C(N)CCCCN)C(=O)Nc1ccc2c(c1)C(=O)c1ccc(NC(=O)[C@H](C)NC(=O)C(N)CCCCN)cc1C2=O (stereo partly specified)	12	15	–	–	Active	Active	Active
NCCCC(N)C(=O)NCCC(=O)Nc1ccc2c(c1)C(=O)c1ccc(NC(=O)CCNC(=O)C(N)CCCN)cc1C2=O (stereo unspecified)	20	20	–	–	Active	Active	–
C[C@H](NC1(N)CCNCC1)C(=O)Nc1ccc2c(c1)C(=O)c1ccc(NC(=O)[C@H](C)NC3(N)CCNCC3)cc1C2=O	> 200	> 200	Active	Active	–	–	–
NCCCC(N)C(=O)NCC(=O)Nc1ccc2c(c1)C(=O)c1ccc(NC(=O)CNC(=O)C(N)CCCN)cc1C2=O (stereo unspecified)	30	34	Active	Active	–	–	–
C[C@H](NC(=O)C(N)CCCN)C(=O)Nc1ccc2c(c1)C(=O)c1ccc(NC(=O)[C@H](C)NC(=O)C(N)CCCN)cc1C2=O (stereo partly specified)	21	16	Active	Active	–	–	–
C[C@H](NC(=O)C(N)CN)C(=O)Nc1ccc2c(c1)C(=O)c1ccc(NC(=O)[C@H](C)NC(=O)C(N)CN)cc1C2=O (stereo partly specified)	54	45	Active	Active	–	–	–
C[C@@H](NC1CCNCC1)C(=O)Nc1ccc2c(c1)C(=O)c1ccc(NC(=O)[C@@H](C)NC3CCNCC3)cc1C2=O	> 200	> 200	Active	Active	–	–	–
C[C@@H](NC(=O)C(N)CCCN)C(=O)Nc1ccc2c(c1)C(=O)c1ccc(NC(=O)[C@@H](C)NC(=O)C(N)CCCN)cc1C2=O (stereo partly specified)	55	54	Active	Active	–	–	–
C[C@H](NC(=O)C(N)CCN)C(=O)Nc1ccc2c(c1)C(=O)c1ccc(NC(=O)[C@H](C)NC(=O)C(N)CCN)cc1C2=O (stereo partly specified)	88	> 100	Active	Active	–	–	–
NCCCCC(N)C(=O)NCC(=O)Nc1ccc2c(c1)C(=O)c1ccc(NC(=O)CNC(=O)C(N)CCCCN)cc1C2=O (stereo unspecified)	23	18	–	–	Active	Active	–
C[C@@H](NC(=O)C(N)CCCCN)C(=O)Nc1ccc2c(c1)C(=O)c1ccc(NC(=O)[C@@H](C)NC(=O)C(N)CCCCN)cc1C2=O (stereo partly specified)	54	48	Active	Active	–	–	–
NCCCCC(N)C(=O)NCCC(=O)Nc1ccc2c(c1)C(=O)c1ccc(NC(=O)CCNC(=O)C(N)CCCCN)cc1C2=O (stereo unspecified)	85	> 100	–	–	–	–	–

Source: ChEMBL document CHEMBL4613313, “Multiple in Vitro Inhibition of HIV-1 Proteins by 2,6-Dipeptidyl-anthraquinone Conjugates Targeting the PBS RNA” (ACS Med Chem Lett, 2020)
